Measurements gathered from unrelated publications.
Lines come from different studies, so protocols differ.

Structure (SMILES) | species | medium | route | dose | notes | Cmax
Cc1cc(C)nc(Nc2ncc(C(=O)NCCc3c(C)[nH]c4ccccc34)cn2)c1 | C57BL/6 mouse | plasma | intraperitoneal | 22 mg/kg | – | 1150 ng/mL
CN[C@H](CC(C)C)C(=O)N[C@H]1C(=O)N[C@@H](CC(N)=O)C(=O)N[C@H]2C(=O)NC3C(=O)N[C@H](C(=O)N[C@H](C(=O)NCCC[N+](C)(C)C)c4cc(O)cc(O)c4-c4cc3ccc4O)[C@H](O)c3ccc(c(Cl)c3)Oc3cc2cc(c3OC2OC(CO)C(O)[C@H](O)[C@@H]2O[C@H]2CC(C)(NCc3ccc(-c4ccc(Cl)cc4)cc3)[C@H](O)[C@H](C)O2)Oc2ccc(cc2Cl)[C@H]1O (some centres unmarked) | mouse | plasma | intravenous | 10 mg/kg | – | 14100 ng/mL
COc1ncccc1-c1cnn2ccc(N3CCN(C(=O)OC(C)C)CC3)nc12 | mouse | plasma | oral | 10 mg/kg | – | 5200 nM
CCCCCCCC(=O)N[C@@H](CCCCN)C(=O)N[C@@H](CCCCN)C(=O)N[C@@H](C)C(=O)N[C@@H](CC(C)C)C(=O)N[C@@H](CCCCN)C(=O)N[C@@H](CC(C)C)C(=O)N[C@@H](C)C(=O)N[C@@H](CCCCN)C(=O)N[C@@H](CCCCN)C(=O)N1CCC[C@H]1C(=O)N[C@@H](CC(C)C)C(=O)N[C@@H](CCCCN)C(=O)N[C@@H](CC(C)C)C(=O)N[C@@H](CC(C)C)C(=O)N[C@@H](CCCCN)C(N)=O | female CD-1 mouse | blood | intravenous | 1 mg/kg | single dose | 441 ng/mL
C[C@]12CC[C@H](O)CC1=CC[C@@H]1[C@@H]2CC[C@]2(C)C(n3cnc4ccccc43)=CC[C@@H]12.Cl | mouse | plasma | oral | 10 mg/kg | – | 10.5 ng/mL
CCC[C@@](N)(CO)CCc1ccc(OCCCCCC(C)C)cc1 | mouse | plasma | oral | 10 mg/kg | – | 161 nM
C[C@]12CC[C@H](n3ccnc3)CC1=CC[C@@H]1[C@@H]2CC[C@]2(C)C(n3cnc4ccccc43)=CC[C@@H]12.Cl.Cl | male CD-1 mouse | plasma | oral | 10 mg/kg | – | 1510 ng/mL
CN1CCCCC1Cn1cc(C(=O)c2cc([N+](=O)[O-])ccc2I)c2ccccc21 (racemic) | mouse | plasma | oral | 25 mg/kg | – | 800 ng/mL
